Tested on: Rattus norvegicus
Assay: Inhibition of sucrose intake in Zucker fa/fa rat at 10 mg/kg, po after 4 hrs
Type: functional
Conditions: for inhibition in vivo at 10 mg/kg: Rattus norvegicus, Zucker, po, 4 h
Summary of the method: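 Female Zucker fa/fa rats (10-12 weeks, 300-350 g) trained six consecutive days on 5% sucrose with food and water withdrawn; day 7 randomized (n=6), dosed orally 10 mg/kg in 0.5% carboxymethylcellulose (2 mL/kg), exposed to sucrose 1 h later for 4 h. Consumption measured; % inhibition vs vehicle control; one-way ANOVA with Dunnett's test.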

Structure (SMILES) | inhibition in vivo at 10 mg/kg | Inhibition
Cc1ccc(C2CC(C(=O)NN3CCOCC3)=NN2c2ccc(Cl)cc2Cl)s1 (stereo unspecified) | 9.3% | –
O=C(NN1CCOCC1)C1=NN(c2ccc(Cl)cc2Cl)C(c2cccs2)C1 (stereo unspecified) | 3% | –
O=C(NN1CCCCC1)C1=NN(c2ccc(Cl)cc2Cl)C(c2ccc(Cl)cc2)C1 (stereo unspecified) | 23.6% | –
CN1CCN(NC(=O)C2=NN(c3ccc(Cl)cc3Cl)C(c3ccc(Cl)cc3)C2)CC1 (stereo unspecified) | 22.6% | –
O=C(NN1CCOCC1)C1=NN(c2ccccc2)C(c2ccc(Cl)cc2)C1 (stereo unspecified) | 0.5% | –
O=C(NN1CCOCC1)C1=NN(c2ccccc2)C(c2ccccc2)C1 (stereo unspecified) | 11.9% | –
O=C(NN1CCOCC1)C1=NN(c2ccc(Cl)cc2Cl)C(c2ccccc2)C1 (stereo unspecified) | 31.9% | –
CCCCOc1ccc(C2CC(C(=O)NN3CCOCC3)=NN2c2ccc(Cl)cc2Cl)cc1 (stereo unspecified) | 18.1% | –
O=C(NN1CCOCC1)C1=NN(c2ccc(Cl)cc2Cl)C(c2ccc3c(c2)OCO3)C1 (stereo unspecified) | 17% | –
O=C(NN1CCOCC1)C1=NN(c2ccc(Cl)cc2Cl)C(c2ccco2)C1 (stereo unspecified) | 15.1% | –
O=C(NN1CCOCC1)C1=NN(c2ccc(Cl)cc2Cl)C(c2ccc(Br)cc2)C1 (stereo unspecified) | 24.2% | –
O=C(NN1CC2CCCC2C1)C1=NN(c2ccc(Cl)cc2Cl)C(c2ccc(Cl)cc2)C1 (stereo unspecified) | 3.6% | –
O=C(NN1CCCCCC1)C1=NN(c2ccc(Cl)cc2Cl)C(c2ccc(Cl)cc2)C1 (stereo unspecified) | 8.4% | –
O=C(NN1CCCC1)C1=NN(c2ccc(Cl)cc2Cl)C(c2ccc(Cl)cc2)C1 (stereo unspecified) | 2.5% | –
O=C(NN1CCOCC1)C1=NN(c2ccc(Cl)cc2Cl)C(c2ccc(Cl)cc2)C1.O=C(O)C(=O)O (stereo unspecified) | – | 20.4%
O=C(NN1CCOCC1)C1=NN(c2ccc(Cl)cc2Cl)C(c2ccc(Cl)s2)C1 (stereo unspecified) | 16.7% | –
